Consider 7 molecules from publication PMC7814465 (Cell reports, 2020).

One series concerns TNPO1 (His-TNPO1). Description: SDD-AGE oligomer formation, TNPO1. The series is classed as biochemical. Conditions: 10-fold molar excess: 2 μM importin, 20 μM TMR-DPR, pH 7.5, 200 mM NaCl, 1 h RT.
In a further series the test system is Impα3 (His-Impα3). The series can be described thus: SDD-AGE oligomer formation, Impα3. The note with it: 10-fold molar excess: 2 μM importin, 20 μM TMR-DPR, pH 7.5, 200 mM NaCl, 1 h RT. Type of series: biochemical, rat.
Series [1] has as its system TDP-43 (TDP-43-Tev-MBP/MBP-Tev-TDP-43-GFP). The series can be described thus: TDP-43 condensate formation with DPRs, microscopy. The series is classed as biochemical. Conditions: TMR-labeled DPR, equimolar (1x) or two-fold (2x), 2 μM TDP-43/TDP-43-GFP, Tev cleavage, 200 mM NaCl, pH 7.5. In short, it runs like this: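 Size-exclusion-purified TDP-43-MBP-His (2 μM) was mixed with substoichiometric MBP-TDP-43-GFP-His (1:4–1:5). Condensates were imaged by laser scanning confocal microscopy.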

The test system of a further series is GST-GR25 / TDP-43. Description: Sedimentation of GST-GR25 with TDP-43 and NTRs. Conditions: anti-GST western blot, three independent experiments. Type of series: biochemical. An outline of the steps: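 1 µM TDP-43-MBP-His was Tev-cleaved (20 µg/ml His-Tev, 60 min, 30°C) with or without equimolar GST-tagged DPR and/or NTRs. Samples were centrifuged 15 min at 21,000 g, 4°C. Equal volumes of supernatant and pellet were analysed by anti-GST western blot.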

Series [2] relates to NTRs (importins) from HeLa cytosol. Description: Pull-down from HeLa cytosol with biotinylated DPR, NTRs. The series is classed as binding. The note with it: immobilized biotinylated peptide, western blot. In short, it runs like this: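 It was cleared at 21,000 g, 4°C. Cytosol was incubated under physiological buffer conditions with biotinylated DPR peptides immobilized on ovalbumin-blocked streptavidin beads, and bound NTRs were detected by western blot.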
Background: In western blotting, separated proteins are transferred to a membrane and probed.

In the next series the target is T1, TNPO1 (TEV-cleaved) (UniProt Q92973 1-898).
T1 sequence (looked up): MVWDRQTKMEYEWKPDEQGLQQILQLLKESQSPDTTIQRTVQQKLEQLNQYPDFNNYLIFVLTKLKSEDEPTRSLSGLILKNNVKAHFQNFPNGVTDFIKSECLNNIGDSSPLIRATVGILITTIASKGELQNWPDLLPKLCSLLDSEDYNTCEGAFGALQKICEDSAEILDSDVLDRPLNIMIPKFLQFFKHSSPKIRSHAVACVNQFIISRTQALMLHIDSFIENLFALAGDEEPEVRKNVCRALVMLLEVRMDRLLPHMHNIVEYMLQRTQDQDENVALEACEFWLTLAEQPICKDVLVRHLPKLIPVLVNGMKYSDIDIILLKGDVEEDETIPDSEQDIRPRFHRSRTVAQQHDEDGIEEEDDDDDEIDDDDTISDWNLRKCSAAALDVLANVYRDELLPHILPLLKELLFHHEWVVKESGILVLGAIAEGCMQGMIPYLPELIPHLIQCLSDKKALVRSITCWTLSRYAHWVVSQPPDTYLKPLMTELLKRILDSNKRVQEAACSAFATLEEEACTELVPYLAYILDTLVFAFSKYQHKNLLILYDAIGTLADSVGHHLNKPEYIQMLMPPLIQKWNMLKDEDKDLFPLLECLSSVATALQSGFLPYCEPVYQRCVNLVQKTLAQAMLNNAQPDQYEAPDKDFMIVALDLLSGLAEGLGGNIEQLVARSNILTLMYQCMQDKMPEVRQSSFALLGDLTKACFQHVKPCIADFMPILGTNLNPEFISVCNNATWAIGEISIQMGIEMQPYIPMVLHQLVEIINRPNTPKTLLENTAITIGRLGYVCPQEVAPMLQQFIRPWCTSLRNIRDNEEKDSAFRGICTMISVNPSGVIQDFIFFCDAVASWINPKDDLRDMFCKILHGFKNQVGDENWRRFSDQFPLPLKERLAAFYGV
The series can be described thus: fluorescence polarisation. (In general: Polarisation of emitted light reports the rotation of a fluorescent probe.)

Primed or numbered codes have the meaning given here. Ends that are not written are not given here. FITC′ = fluorescein isothiocyanate

“poly-GP: non-charged DPR species; in the experiments GP25 (GPGPGPGPGPGPGPGPGPGPGPGPGPGPGPGPGPGPGPGPGPGPGPGPGP; not fully specified; also: biotin, position not given here) [reference compound]”: the “oligomer formation of TNPO1 (SDS-resistant)” value (from here on “oligomer formation of TNPO1”) in the series with TNPO1 (His-TNPO1) was “not poly-GP”. In addition, the “oligomer formation of Impα3 (SDS-resistant)” value (“oligomer formation of Impα3” below) in the series on Impα3 (His-Impα3) is reported as “not poly-GP”. Besides, in series [1], the TDP-43 condensate formation entry was “no effect”.

With “GST-GR25: recombinant GST fusion of GR25”, the “solubility of GST-GR25” value was “completely soluble” with GST-GR25 / TDP-43 (absence of TDP-43) and “moved efficiently into the pellet fraction” with GST-GR25 / TDP-43 (presence of cleaved TDP-43). Consider “TMR-PR25: tetramethylrhodamine (TMR)-labeled PR25 (PRPRPRPRPRPRPRPRPRPRPRPRPRPRPRPRPRPRPRPRPRPRPRPRPR; also: TMR label, position not given here)”, for which the “oligomer formation of TNPO1” value in the series on TNPO1 (His-TNPO1) is “oligomer formation”. In the series with Impα3 (His-Impα3), the “oligomer formation of Impα3” value was “oligomer formation”. Regarding “TMR-GR25: tetramethylrhodamine (TMR)-labeled GR25 (GRGRGRGRGRGRGRGRGRGRGRGRGRGRGRGRGRGRGRGRGRGRGRGRGR; also: TMR label, position not given here)”, in the series on TNPO1 (His-TNPO1), the “oligomer formation of TNPO1” value was “oligomer formation”. In addition, in the series on Impα3 (His-Impα3), the “oligomer formation of Impα3” value is “oligomer formation”. Consider “GP25: non-charged control DPR (GPGPGPGPGPGPGPGPGPGPGPGPGPGPGPGPGPGPGPGPGPGPGPGPGP; not fully specified; also: biotin, position not given here)”, for which the binding in pull-down result in series [2] is reported as “not to the non-charged control DPR GP25”. {FITC′}-GRGRGRGRGRGRGRGRGRGRGRGRGRGRGRGRGRGRGRGRGRGRGRGRGR [FITC-GR25]: the Kd (in general, the free concentration of one partner at which half of the binding sites on the other are occupied at equilibrium, for simple one-to-one binding) in the series with TNPO1 (TEV-cleaved) was roughly 0.2 µM.

{FITC′}-PRPRPRPRPRPRPRPRPRPRPRPRPRPRPRPRPRPRPRPRPRPRPRPRPR [FITC-PR25]: the Kd in the series with TNPO1 (TEV-cleaved) is roughly 0.2 µM.
